Results as given in ChEMBL document CHEMBL4145682, “An Affinity-Based Probe for the Human Adenosine A2A Receptor” (J Med Chem, 2018).
Calls of active or inactive are those of the source. No cut-off for these calls is given here.

Experiments:
[1] = biological target: T1, Adenosine receptor A2a (Homo sapiens, UniProt P29274); test: Displacement of [3H]ZM241385 human A2AR […] expressed in […] cell membranes incubated for 0.5 hrs
Outline: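 HEK293 cell membranes stably expressing hA2AR, 10 μg protein per tube. Buffer 25 mM Tris-HCl pH 7.4, 5 mM MgCl2, 0.1% CHAPS. [3H]ZM241385 displaced by increasing compound concentrations at 25°C for 0.5 h (standard) or 3 h. Nonspecific binding defined with 100 µM NECA. Stopped by GF/B filtration and scintillation counting. Apparent pKi, means ± SEM of three experiments in duplicate. Shift = pKi(3h) − pKi(0.5h).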

[2] = biological target: T1, Adenosine receptor A2a; test: Potency shift, difference in pKi for displacement of [3H]ZM241385 human A2AR (1 to 316 residues) expressed in Pichia pastoris SMD1168 cell membranes incubated for 0.5 hrs to pKi for displacement of [3H]ZM241385 human A2AR (1 to 316 residues) expressed in Pichia pastoris SMD1168 cell membranes incubated for 3 hrs
[3] = biological target: T1, Adenosine receptor A2a; test: Photoaffinity labelling of N-terminal FLAG-tagged and C-terminal His-tagged human adenosine A2A receptor expressed in HEK293 cell membranes at 1 uM incubated for 1 hr by SDS PAGE and Western blot analysis based affinity-based protein labeling assay
Outline: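 Membranes (1 mg/mL in 50 mM Tris-HCl pH 7.4) came from HEK293 transiently transfected 48 h with FLAG-hA2AR-His. Incubated with probe (0.1–3 μM) or 1% DMSO for 1 h at room temperature. Click at room temperature for 1 h, with CuSO4 added last: 4.4 μM Cy3-azide, 33 mM ascorbate, 1.1 mM THPTA, 5.6 mM CuSO4. Denatured 30 min at 37°C. Read-out: in-gel fluorescence, with anti-FLAG Western blot (~50 kDa).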

[4] = biological target: T1, Adenosine receptor A2a; test: Photoaffinity labelling of purified human A2AR (1 to 316 residues) by SDS-PAGE analaysis pretreated with 10 uM ZM241385 followed by compound addition at 1 uM by competitive labeling assay
Outline: (§1)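 Purified hA2AR (0.1 mg/mL) was preincubated 1 h on ice with 10 μM competitor or 1% DMSO. Then labeled with 1 μM probe for 0.5 h on ice. CuAAC with Cy3-azide followed, then SDS-PAGE in-gel fluorescence normalized to anti-His immunoblot. Three experiments; Student's t-test.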

[5] = biological target: T1, Adenosine receptor A2a; test: Photoaffinity labelling of purified human A2AR (1 to 316 residues) by SDS-PAGE analaysis pretreated with 10 uM LUF7445 followed by compound addition at 1 uM by competitive labeling assay; outline: as §1
[6] = biological target: T1, Adenosine receptor A2a; test: Covalent binding to human A2AR (1 to 316 residues) expressed in Pichia pastoris SMD1168 cell membranes assessed as radioligand binding level pre-incubated at 1.5 to 5 nM followed by compound wash out before [3H]ZM241385 addition (reference value: 65 +/- 2%)
[7] = organism: Homo sapiens; test: Selectivity for human A2AR (1 to 316 residues) expressed in Pichia pastoris SMD1168 cell membranes over human A3AR
[8] = biological target: T1, Adenosine receptor A2a; test: Photoaffinity labelling of purified human A2AR (1 to 316 residues) by SDS-PAGE analaysis
Outline: (§2)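 His-tagged hA2AR (residues 1–316) from Pichia pastoris was purified by HisTrap, diluted to 0.1 mg/mL in 25 mM HEPES pH 7.5, 100 mM NaCl, 10 μM LMNG. Incubated with probe at a range of concentrations or 1% DMSO for 1 h on ice. CuAAC click on ice, 1 h: 5.6 mM CuSO4, 33 mM ascorbate, 1.1 mM THPTA, 4.4 μM Cy3-azide. Read-out: SDS-PAGE in-gel fluorescence of the ~47 kDa band, normalized to anti-His immunoblot. pEC50 fitted; three experiments.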

[9] = biological target: T1, Adenosine receptor A2a; test: Photoaffinity labelling of purified human A2AR (1 to 316 residues) by Western blot analysis; outline: as §2
[10] = biological target: T1, Adenosine receptor A2a; test: Displacement of [3H]ZM241385 human A2AR (1 to 316 residues) expressed in Pichia pastoris SMD1168 cell membranes

T1 sequence (P29274 whole entry): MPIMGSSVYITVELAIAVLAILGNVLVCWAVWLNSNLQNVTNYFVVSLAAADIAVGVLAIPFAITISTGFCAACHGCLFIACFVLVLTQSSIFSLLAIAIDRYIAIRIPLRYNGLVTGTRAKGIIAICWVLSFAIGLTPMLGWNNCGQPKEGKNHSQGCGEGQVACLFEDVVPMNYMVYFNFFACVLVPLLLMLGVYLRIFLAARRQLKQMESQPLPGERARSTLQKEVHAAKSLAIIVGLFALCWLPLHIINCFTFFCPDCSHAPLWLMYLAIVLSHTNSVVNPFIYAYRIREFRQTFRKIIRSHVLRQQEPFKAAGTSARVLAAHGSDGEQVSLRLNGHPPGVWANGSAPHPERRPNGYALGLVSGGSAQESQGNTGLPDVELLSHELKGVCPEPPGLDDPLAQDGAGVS

## Nc1nc(NCCCNC(=O)c2ccc(S(=O)(=O)F)cc2)nc2nc(-c3ccco3)nn12
[1]
  Ki: 5.37 nM
[2]
  fold change (FC): 0.72

## C#CCN(CCCCCNc1nc(N)n2nc(-c3ccco3)nc2n1)C(=O)c1ccc(S(=O)(=O)F)cc1
[1]
  Ki: 3.89 nM
[3]
  Activity: Active
[4]
  Activity: inactive
[5]
  Activity: inactive
[6]
  Activity: 43%
[2]
  fold change (FC): 0.41
[7]
  Selectivity ratio: < 10
[8]
  Activity: Dose-dependent effect
  EC50: 794 nM
[9]
  Activity: Active
[10]
  inhibition: Dose-dependent effect

## Nc1nc(NCCCCCNC(=O)c2ccc(S(=O)(=O)F)cc2)nc2nc(-c3ccco3)nn12
[1]
  Ki: 2.75 nM
  inhibition: Dose-dependent effect
[2]
  fold change (FC): 0.65
[10]
  inhibition: Dose-dependent effect

## Nc1nc(NCCCCNC(=O)c2ccc(S(=O)(=O)F)cc2)nc2nc(-c3ccco3)nn12
[1]
  Ki: 6.31 nM
  inhibition: Dose-dependent effect
[2]
  fold change (FC): 0.85
[10]
  inhibition: Dose-dependent effect
